Test results from ChEMBL document CHEMBL1135395, “Design and synthesis of potent nonpeptidic farnesyltransferase inhibitors based on a terphenyl scaffold” (J Med Chem, 2002).

Assays:
[1] = biological target: Protein farnesyltransferase (Homo sapiens, UniProt P49354+P49356); assay: Inhibition of farnesyltransferase from human Burkitt lymphoma (Daudi) cells
Procedure, shortened: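 Partially purified enzyme from Daudi cells was incubated with [3H]FPP and recombinant H-Ras-CVLS at a range of inhibitor concentrations for 30 min at 37 °C. IC50 was determined.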

[2] = biological target: Geranylgeranyl transferase type I (Homo sapiens, UniProt P49354+P53609); assay: Inhibition of partially purified Geranylgeranyl transferase type I (GGTase-I) from human Burkitt lymphoma (Daudi) cells
Procedure, shortened: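 Partially purified enzyme from Daudi cells was incubated with [3H]GGPP and recombinant H-Ras-CVLL at a range of inhibitor concentrations for 30 min at 37 °C. The reaction was stopped and filtered on glass fiber filters to separate free from Ras-bound label.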

| IC50 [1] | IC50 [2] | Structure (SMILES) |
| --- | --- | --- |
| > 10000 nM | > 10 µM | O=C(O)c1cccc(-c2ccc(NCc3ccc(S)cc3)cc2-c2ccccc2)c1 |
| 770 nM | > 100 µM | Cc1cccc(-c2ccc(NC[C@@H](N)CS)cc2)c1 |
| 380 nM | 6.9 µM | COC(=O)c1cccc(-c2ccc(NCc3cncn3Cc3ccc(C#N)cc3)cc2-c2ccccc2)c1 |
| > 10000 nM | > 10 µM | COC(=O)c1cccc(-c2ccc(NCc3cccc(S)c3)cc2-c2ccccc2)c1 |
| > 10000 nM | > 10 µM | COC(=O)c1cccc(-c2ccc(NCc3ccccc3S)cc2-c2ccccc2)c1 |
| 310 nM | 5.9 µM | COC(=O)c1cccc(-c2ccc(NCc3cncn3Cc3ccc([N+](=O)[O-])cc3)cc2-c2ccccc2)c1 |
| > 10000 nM | > 10 µM | O=C(O)c1cccc(-c2ccc(NCc3cccc(S)c3)cc2-c2ccccc2)c1 |
|  | 7 µM | Nc1ccc(Cn2cncc2CNc2ccc(-c3cccc(C(=O)O)c3)c(-c3ccccc3)c2)cc1 |
| 37 nM | 35 µM | COc1cc(NC[C@@H](N)CS)ccc1-c1cccc(C(=O)O)c1 |
| 5600 nM | > 10 µM | COC(=O)c1cccc(-c2ccc(NCc3cncn3Cc3ccc(N)cc3)cc2-c2ccccc2)c1 |
| 150 nM | 90 µM | N[C@@H](CS)CNc1ccc(-c2cccc(C(=O)O)c2)cc1 |
| 930 nM | 100 µM | COC(=O)c1cccc(-c2ccc(NC[C@@H](N)CS)cc2)c1 |
| > 10000 nM | > 10 µM | COC(=O)c1cccc(-c2ccc(NCc3ccc(S)cc3)cc2-c2ccccc2)c1 |
| 150 nM |  | CSCC[C@H](NC(=O)c1ccc(NC[C@@H](N)CS)cc1)C(=O)O |
| 3800 nM | > 10 µM | O=C(CCS)Nc1ccc(-c2cccc(C(=O)O)c2)c(-c2ccccc2)c1 |
| > 10000 nM | > 10 µM | O=C(O)c1cccc(-c2ccc(NC(=O)c3cccc(S)c3)cc2-c2ccccc2)c1 |
| 430 nM | 4.4 µM | N#Cc1ccc(Cn2cncc2CNc2ccc(-c3cccc(C(=O)O)c3)c(-c3ccccc3)c2)cc1 |
| 450 nM | 3.9 µM | O=C(O)c1cccc(-c2ccc(NCc3cncn3Cc3ccc([N+](=O)[O-])cc3)cc2-c2ccccc2)c1 |
| 20 nM | 0.64 µM | N[C@@H](CS)CNc1ccc(-c2cccc(C(=O)O)c2)c(-c2ccccc2)c1 |
| > 10000 nM | > 10 µM | COC(=O)c1cccc(-c2ccc(NC(=O)c3cccc(S)c3)cc2-c2ccccc2)c1 |
| 1200 nM | > 100 µM | N[C@@H](CS)CNc1ccc(-c2ccccc2)cc1 |
| 30 nM | 4.4 µM | N[C@@H](CS)CNc1ccc(-c2cccc(C3N=NN=N3)c2)cc1 |
| > 10000 nM | > 10 µM | COC(=O)c1cccc(-c2ccc(NC(=O)CCS)cc2-c2ccccc2)c1 |
| 2300 nM | 5 µM | O=C(O)c1cccc(-c2ccc(NCc3cnc[nH]3)cc2-c2ccccc2)c1 |
| > 10000 nM | > 10 µM | COC(=O)c1cccc(-c2ccc(NCc3c[nH]cn3)cc2-c2ccccc2)c1 |
| 41 nM | 2.4 µM | CCCOc1cc(NC[C@@H](N)CS)ccc1-c1cccc(C(=O)O)c1 |
